The source of these data is ChEMBL document CHEMBL4513216, “Probing the Open Global Health Chemical Diversity Library for Multistage-Active Starting Points for Next-Generation Antimalarials” (ACS Infect Dis, 2020).

SMILES strings stand for the structures.

The nature of this series: Toxicity liver stage against HepG2, at 10uM. Format: cell-based. Details: test concentration 10 uM, cell line HepG2-A16-CD81EGFP. To be noted: human, HepG2-A16-CD81EGFP cells; read-out: INHIBITION
The essentials:
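Uninfected HepG2-A16-CD81EGFP cells, 3 × 10^3 per well, 1536-well, plated on prespotted compound at 10 μM final, parasite-free screening media added to match infected plates; puromycin 10 μM positive, DMSO 0.5% negative; run in parallel with 48 h PbLuc assay at 37 °C, 5% CO2; viability by CellTiter-Glo luminescence, normalized to controls.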
`Cc1cccc(-c2nc(CN3CCc4cncnc4C3)no2)c1`: the cytotoxicity at 10 µM is -10.4%. Consider `CCc1nc(CN(C)CC(c2cccs2)N2CCOCC2)no1` (stereo unspecified), for which the cytotoxicity at 10 µM was -2.36%. The figure for `COCc1ccc(CNC(=O)C2=NN(c3ccccc3)C(=O)CN2)cc1` is 26.7%. Take `c1ccc(Cc2noc(CN3CCOC(Cn4cccn4)C3)n2)cc1` (stereo unspecified): the cytotoxicity at 10 µM is -6.67%. With `O=C(CC1NC(N2CCc3ccccc3C2)=NC1=O)Nc1ccccc1` (stereo unspecified), the cytotoxicity at 10 µM was determined as 2.96%. With `Cc1n[nH]c(SCC(=O)NC(c2ccccn2)C(C)C)n1` (stereo unspecified), the cytotoxicity at 10 µM was -2.62%.

For the compound `O=S(=O)(NCCCn1cncn1)c1ccc2c(c1)CCCC2`, the cytotoxicity at 10 µM was 4.16%.

`CNC(=O)[C@@H]1CC[C@@H]2[C@@H](CCN2C(=O)N(C)C)O1`: the cytotoxicity at 10 µM was found to be 13.2%.

`CS(=O)(=O)NC[C@H]1OC[C@@H]2CCN(CCc3ccccc3)C[C@@H]21`: the cytotoxicity at 10 µM was -4.67%. Consider `COCCOCC(C)NC(=O)COc1nn(C)c2nc(C)cc(C)c12` (stereo unspecified), for which the cytotoxicity at 10 µM is -3.85%. The figure for `O=C1CC2(CCN(CCO)CC2)CN1Cc1cc(F)cc(F)c1` is -15.7%. The figure for `CC(C)c1cc(C2CCN(C(=O)Cn3cnnn3)CC2)[nH]n1` is 8.04%; for `CNc1cc(N2CCC(O)(CNC(=O)c3ccc(C)nc3)C2)ncn1` (stereo unspecified) it is -25.3%; for `c1cc(CCN2CCCC2CN2CCCC2)ccn1` (stereo unspecified) it is -2.35%.

As for `CCCOc1cc(C)c2c(c1C)C[C@H]([C@H](C)C(=O)O)CC2`, the cytotoxicity at 10 µM is -4.19%.

With `Cc1nc(-c2cc(C(=O)NCCN3CCOCC3)c3ccccn23)cs1`, the cytotoxicity at 10 µM is 3.59%. The figure for `CC(C)(C)c1nccc(N2CCC(OCCN3CCCCC3)C2)n1` (stereo unspecified) is -53.7%; for `CN(Cc1cn2c(n1)CN(CC1CC1)CC2)Cc1ccco1` it is 1.39%. Then `CCN(Cc1nc(C2CC2)no1)Cc1ccc(C#N)cc1F`, with 3.82%. As for `CC(=O)Nc1nc(CN2CCOC(Cn3cccn3)C2)cs1` (stereo unspecified), the cytotoxicity at 10 µM was -5.69%. As to `O=C(N1CCCC1)N1C[C@H]2CC[C@@]3(N=C(c4ccccc4)NC3=O)[C@H]2C1`, the cytotoxicity at 10 µM stood at 0.516%. On to `CCC(C)NC(=O)c1nn(C)c(NC(=O)c2ccccc2OC)c1F` (stereo unspecified), for which the cytotoxicity at 10 µM was -6.24%. The figure for `CNC(=O)C1Cn2ccnc2C2(CCN(C(=O)NC3CCCC3)CC2)O1` (stereo unspecified) is -104%; for `CN(C)c1cc(C(=O)N2CCCN(Cc3cscn3)CC2)ccn1` it is -15%. Then `Cc1c(NC(=O)C(C)N(C)C)c(=O)n(-c2ccccc2)n1C` (stereo unspecified), with 1.11%; and `O=C(c1ccc2c(c1)CCC2)N1CC[C@H](O)[C@]2(CCCO2)C1`, with -8.97%. Then `Cc1ccccc1CSCCn1nc2ccccn2c1=O`, with 2.57%; and `CC(=O)N(Cc1ncc(C)o1)C1CCN(Cc2ccccc2F)C1` (stereo unspecified), with -8.08%; and `O=C(CCNS(=O)(=O)c1cccnc1)N1CCCCC1`, with -6.13%. Regarding `CC(Oc1ccc(F)cc1)C(=O)N(CC(N)=O)C1CCCC1` (stereo unspecified), the cytotoxicity at 10 µM was determined as 0.217%. Then `COCCc1noc(CN(C)C(=O)c2cccc(N3CCCC3=O)c2)n1`, with -9.91%; and `O=C(Cn1ccnc1)N1C[C@@H]2CC[C@H](Oc3ccccc3F)[C@@H]2C1`, with -28.9%. The figure for `Oc1ccccc1-c1n[nH]c(C2CCCO2)n1` (stereo unspecified) is -5.22%; for `CC(C)C(=O)N1CCC(C)(c2cc(O)[nH]n2)CC1` it is -14.5%; for `CN(C)CCOCC1CN(Cc2ccncc2)Cc2nnn(C)c21` (stereo unspecified) it is 3.66%. With `COCc1noc(Cc2c(C)nn(C)c2C)n1`, the cytotoxicity at 10 µM was 7%. Then `Cc1cccc(CN2C[C@@H]3COC[C@]3(COc3cccnc3)C2)n1`, with 11.4%. For `CS(=O)(=O)c1ccccc1-n1cc(NC(=O)CC2C=CCC2)cn1` (stereo unspecified), the cytotoxicity at 10 µM was 1.78%. The figure for `Cc1n[nH]cc1CNCc1cccc(OCC(F)(F)F)c1` is 2.75%; for `COCCN1CCN(C(=O)c2ccc(C)cc2OC)[C@H]2CS(=O)(=O)C[C@H]21` it is -3.81%; for `O=C(C1CCC1)N1CCN(c2snc3ccccc23)CC1` it is 11.2%. The figure for `Cc1sc2c(C3CCNCC3)nc(Nc3cccc(F)c3)n2c1C` is -0.775%.

Regarding `CCC(CC)C(=O)c1c[nH]c(C(=O)N2CCN(c3ccccc3)CC2)c1`, the cytotoxicity at 10 µM amounted to 14.7%. Consider `O=C(CCCc1ccccn1)N1CCOc2ccc(F)cc21`, for which the cytotoxicity at 10 µM came to 9.81%. The figure for `c1cncc(N2CC[C@@H]3CN(CC4CC4)C[C@@H]3C2)c1` is -4.74%. The figure for `CCc1ccc(NC(=O)C(C)Nc2cccc3c2OCCO3)cc1` (stereo unspecified) is 0.788%; for `O=C(CCOc1ccccc1F)N1CCCC1Cn1cccn1` (stereo unspecified) it is -3.71%. `CN(CCNC(=O)N1CCCC1)C(=O)OC(C)(C)C`: the cytotoxicity at 10 µM was found to be 3.97%. Turning to `O=C(N1CCCC1)N1C[C@@H]2CC[C@H]1CN(Cc1ccncc1)C2`, the cytotoxicity at 10 µM came out at 4.63%. Then `COCC(=O)N1CCn2c(COc3cccnc3)cnc2C1C` (stereo unspecified), with 2.14%; and `N#CC(NC(=O)CC1CCSCC1)c1cnn(-c2ccccc2)c1` (stereo unspecified), with 6.1%.

On to `COc1cccc(CN2CCC3(CCN(C(=O)[C@H]4CCCO4)CC3)C2)c1`, for which the cytotoxicity at 10 µM is 6.57%. The figure for `COCCc1nnc(NC(=O)CCCc2ccccc2)o1` is -4.34%. The figure for `CCN(CC)Cc1ccc(C(=O)NC2CCc3cc(Cl)ccc32)o1` (stereo unspecified) is -3.81%; for `CCOc1ncccc1NC(=O)NC1CCN(c2ncccn2)CC1` it is -33.3%.

For `CNc1nc(C(=O)N2CCCn3nc(C(=O)N4CCCC4)cc3C2)cs1`, the cytotoxicity at 10 µM stood at 4.57%.

Consider `CC(=O)N1N=C(c2ccco2)OC1C(=O)NCCc1ccc(O)cc1` (stereo unspecified), for which the cytotoxicity at 10 µM was -1.19%. For the compound `O=C(Nc1cc(-c2ccncc2)no1)C1CCC1`, the cytotoxicity at 10 µM is -12.6%.

In the case of `CCN(CC)S(=O)(=O)N(Cc1ccccn1)Cc1ccccc1C`, the cytotoxicity at 10 µM was found to be 16.9%.

Turning to `CCS(=O)(=O)N1Cc2nccn2CC(COc2cccnc2)C1` (stereo unspecified), the cytotoxicity at 10 µM is -2.34%. Then `COc1c(C)cnc(CN2CCOC(Cn3cncn3)C2)c1C` (stereo unspecified), with -3.36%; and `O=C(CCc1ccc(F)c(F)c1)N1CCCCC1Cn1cccn1` (stereo unspecified), with -8.01%. The figure for `O=C(NC1CCC1)[C@@H]1CCO[C@@H]2CCN(C3CCCC3)C[C@@H]21` is 11.4%; for `Cc1nc(CNC(=O)Nc2ccc3c(c2)CCCN3C)sc1C` it is -3.68%; for `COc1ccccc1NC(=O)CCNC(=O)c1ccoc1` it is 1.66%.

In the case of `Cn1cc(C2SCC(=O)Nc3c2c(=O)[nH]n3C2CCOCC2)cn1` (stereo unspecified), the cytotoxicity at 10 µM is -0.348%. The figure for `O=C(CCC1CCN(Cc2ncc[nH]2)CC1)Nc1ccccc1Cl` is -21.8%. For `COc1ccccc1C1(O)CCCN(C(=O)c2csc(C(C)=O)c2)C1` (stereo unspecified), the cytotoxicity at 10 µM is -1.41%. The figure for `Cc1cc(CNc2nccc(N)n2)c2[nH]c(C)c(C)c2c1` is -1.86%; for `CCN(C(=O)CN1CCCC1Cc1ccccc1)c1ccccc1` (stereo unspecified) it is 0.686%; for `CCN(CC)C(=O)Nc1cc2c(cc1SC)OCCO2` it is -7.87%. On to `Cc1ncc(CNC(=O)c2oc3ccccc3c2CN(C)C)s1`, for which the cytotoxicity at 10 µM was determined as 13.5%.

`COc1ccc(OCCCN(C)C(=O)C2CCCN2C(N)=O)cc1` (stereo unspecified): the cytotoxicity at 10 µM is 1.7%. As to `COC(=O)NCC1CCC2(CCNCC2)O1` (stereo unspecified), the cytotoxicity at 10 µM came out at 1.82%. The figure for `O=C(Cc1cnn(-c2ccccc2)n1)NC(C1CC1)C1CC1` is -9.66%. The figure for `CC1CCCN(C(=O)c2occc2COc2cccc(C#N)c2)C1` (stereo unspecified) is 4.57%; for `CC(C)(C)c1cc(C(=O)NCCN2CCCS2(=O)=O)[nH]n1` it is -8.16%; for `Cc1cc(CNC(=O)NC(C)c2ccccc2)no1` (stereo unspecified) it is 10.4%.

Turning to `Cc1cnc(CN(C)C2CCCN(c3cccnn3)C2)cn1` (stereo unspecified), the cytotoxicity at 10 µM was 10.4%.

For the compound `Cc1nc2c(c(C)c1CC(=O)Nc1ccc(Cl)cc1)c(=O)[nH]n2C`, the cytotoxicity at 10 µM is -2.85%. Then `O=C(NCCOc1ccc(Cl)cc1)N1CCS(=O)(=O)CC1`, with 0.89%; and `Cc1c(NCC(C)(C)C)cccc1C(=O)N(C)Cc1ncnn1C`, with 22.5%; and `CN(Cc1ccccc1)C1(C(=O)NC(C)(C)CO)Cc2ccccc2C1`, with 0.603%. Then `O=C1CCC(=O)c2oc3ccc(Cl)cc3c2N1`, with 7.58%.

Take `CCOCC1CN(S(C)(=O)=O)Cc2cnn(CC3CCOCC3)c21` (stereo unspecified): the cytotoxicity at 10 µM was -0.851%. Then `Cc1ccccc1-n1cc(CN(C)C[C@@H]2CCCN3CCCC[C@H]23)cn1`, with -3.09%; and `C=Cc1cccc(CN2C[C@@H](CN(C)CC)[C@@H](CO)C2)c1`, with -6.63%; and `CCc1nccn1C1CCCN(C(=O)C2=NN(C)C(=O)CC2)C1` (stereo unspecified), with -17.7%. Turning to `COc1ccc(C(C(=O)O)N2CCC(O)(c3cccnc3)CC2)cc1F` (stereo unspecified), the cytotoxicity at 10 µM is 50.8%. Take `Cc1ccc(CNC(=O)Nc2nnc(C(C)C)s2)n1C`: the cytotoxicity at 10 µM is -10%. Then `CCNC(=O)c1cc2n(n1)CCCO2`, with 1.25%; and `Cc1ccc(NS(=O)(=O)c2cc3c(c(C(=O)O)c2)OCCO3)cc1F`, with -5.77%.

On to `CC(C(=O)NCc1ccco1)N1CCN(Cc2nccn2C)CC1` (stereo unspecified), for which the cytotoxicity at 10 µM was 7.73%. As to `COc1ccccc1[C@@H]1CN(Cc2ccc3nsnc3c2)C[C@H]1C(=O)O`, the cytotoxicity at 10 µM was -4.18%. Then `Cc1n[nH]c(C)c1Sc1ccccc1NC(=O)N1CCOCC(O)C1` (stereo unspecified), with -2.42%; and `Fc1ccc(C2(CNC3=NCCN3)CCCC2)cc1`, with 12.9%.
